The values below come from ChEMBL document CHEMBL1165898, “Novel chromeno [2,3-b]-pyrimidine derivatives as potential anti-microbial agents” (2010).

The test system of experiment [1] is Pseudomonas aeruginosa. Description: Antibacterial activity against Pseudomonas aeruginosa at 1.6125 to […] after 16 hrs by serial dilution method. Format: functional, organism-based. The method in brief: (§1)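 Tube broth dilution MIC in trypticase soya broth. Colonies from a fresh plate were grown 6 h at 37 °C, adjusted to […] with sterile PBS (10⁸ cfu/mL), then diluted 10³-fold in broth to 10⁵ cfu/mL. Compounds were serially diluted across six tubes per organism and 1 mL inoculum was added. Inoculum-only and broth-only controls were run. Incubation was 16 h at 37 °C. MIC was read as no visible growth.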

The subject of experiment [2] is Escherichia coli. Description: Antibacterial activity against Escherichia coli at 1.6125 to […] after 16 hrs by serial dilution method. The experiment is classed as functional, organism-based. The method in brief:
as §1

Experiment [3] has as its system Staphylococcus aureus. Description: Antibacterial activity against Staphylococcus aureus after 16 hrs by serial dilution method. The experiment is classed as functional.
In experiment [4] the test system is Bacillus subtilis. Description: Antibacterial activity against Bacillus subtilis at 1.6125 to […] after 16 hrs by serial dilution method. The experiment is classed as functional, organism-based. A digest of the protocol:
as §1

The test system of experiment [5] is Bacillus subtilis. Description: Antibacterial activity against Bacillus subtilis after 16 hrs by serial dilution method. Format: functional.
Experiment [6] deals with Staphylococcus aureus. Description: Antibacterial activity against Staphylococcus aureus at 1.6125 to […] after 16 hrs by serial dilution method. The experiment is classed as functional, organism-based. The method in brief: as §1
Experiment [7] has as its system Pseudomonas aeruginosa. Description: Antibacterial activity against Pseudomonas aeruginosa after 16 hrs by serial dilution method. The experiment is classed as functional. The method in brief: as §1
Experiment [8] has as its system Escherichia coli. Description: Antibacterial activity against Escherichia coli after 16 hrs by serial dilution method. The experiment is classed as functional.

≈ marks a conversion by molar mass, not a printed value. Calls of active or inactive are those of the source. The calls are words filed in the database; no cut-off is given here.

The MIC is the least concentration at which growth counts as inhibited. `Cc1ccc(Nc2ncnc3c2Cc2ccccc2O3)cc1F`: the MIC entry with Pseudomonas aeruginosa [1], with Escherichia coli [2] and in the experiment with Bacillus subtilis [4] was “inactive” each time. The compound also showed a minimal inhibitory concentration (MIC) against Staphylococcus aureus [3] of 50 µg/mL (≈ 163 µM).
For `Cc1ccc(C)c(Nc2ncnc3c2Cc2ccccc2O3)c1`, the MIC result with Pseudomonas aeruginosa [1] and in the experiment on Escherichia coli [2] was “inactive” in each case. Moreover, the MIC against Bacillus subtilis [5] and against Staphylococcus aureus [3] was 1.61 µg/mL (≈ 5.32 µM) in each case.
Take `Cc1cnc(Nc2ncnc3c2Cc2ccccc2O3)s1`: the MIC entry with Staphylococcus aureus [6], in the experiment on Escherichia coli [2] and in the experiment on Bacillus subtilis [4] was “inactive” in each case. In addition, the MIC against Pseudomonas aeruginosa [7] came out at 25 µg/mL (≈ 84.4 µM).
With `Cc1cc(C(F)(F)F)ccc1Nc1ncnc2c1Cc1ccccc1O2`, the MIC entry in the experiment with Pseudomonas aeruginosa [1], in the experiment on Staphylococcus aureus [6], in the experiment on Escherichia coli [2] and in the experiment with Bacillus subtilis [4] was “inactive” in each case.
`CO/N=C(\C(=O)N[C@@H]1C(=O)N2C(C(=O)O)=C(CSc3nc(=O)c(O)nn3C)CS[C@H]12)c1csc(N)n1` [CEFTRIAXONE]: the MIC in the experiment on Bacillus subtilis [5] came to 1.61 µg/mL (≈ 2.91 µM); in the experiment with Staphylococcus aureus [3], 3.12 µg/mL (≈ 5.63 µM); against Escherichia coli [8], 1.61 µg/mL (≈ 2.91 µM); in the experiment with Pseudomonas aeruginosa [7], 1.61 µg/mL (≈ 2.91 µM).
For the compound `Clc1ccc(CNc2ncnc3c2Cc2ccccc2O3)cc1`, in the experiment with Pseudomonas aeruginosa [1], the MIC entry is “inactive”. Also, the MIC with Bacillus subtilis [5] came to 1.61 µg/mL (≈ 4.98 µM); against Staphylococcus aureus [3], 1.61 µg/mL (≈ 4.98 µM); in the experiment on Escherichia coli [8] it was 50 µg/mL (≈ 154 µM).
Turning to `c1ccc(CNc2ncnc3c2Cc2ccccc2O3)cc1`, in the experiment on Pseudomonas aeruginosa [1], the MIC result was “inactive”. The values for the MIC against Bacillus subtilis [5], in the experiment on Staphylococcus aureus [3] and in the experiment on Escherichia coli [8] were 1.61 µg/mL (≈ 5.57 µM), 1.61 µg/mL (≈ 5.57 µM) and 25 µg/mL (≈ 86.4 µM), respectively.
Take `Clc1ccc(Nc2ncnc3c2Cc2ccccc2O3)c(Cl)c1`: the MIC result in the experiment on Pseudomonas aeruginosa [1], in the experiment on Staphylococcus aureus [6], in the experiment with Escherichia coli [2] and in the experiment on Bacillus subtilis [4] was “inactive” throughout.
With `Nc1ncnc2c1Cc1ccccc1O2`, the MIC entry in the experiment on Pseudomonas aeruginosa [1], with Staphylococcus aureus [6], in the experiment with Escherichia coli [2] and in the experiment on Bacillus subtilis [4] was “inactive” each time.
In the case of `c1ccc(CN2CCC(Nc3ncnc4c3Cc3ccccc3O4)CC2)cc1`, in the experiment with Pseudomonas aeruginosa [1], the MIC result is “inactive”. In addition, the minimum inhibitory concentration (MIC) is 1.61 µg/mL (≈ 4.33 µM) with Bacillus subtilis [5], 1.61 µg/mL (≈ 4.33 µM) against Staphylococcus aureus [3] and 3.12 µg/mL (≈ 8.39 µM) in the experiment with Escherichia coli [8].
In the case of `c1ccc2c(c1)Cc1c(NC34CC5CCCC(C3)C5C4)ncnc1O2` (stereo not drawn), the MIC entry in the experiment on Staphylococcus aureus [6] and with Bacillus subtilis [4] was “inactive” in each case. Further, the MIC against Escherichia coli [8] and with Pseudomonas aeruginosa [7] was 50 µg/mL (≈ 150 µM) throughout.
As to `c1ccc2c(c1)Cc1c(Nc3cccc4ccccc34)ncnc1O2`, the MIC entry with Pseudomonas aeruginosa [1] and in the experiment with Escherichia coli [2] was “inactive” each time. The minimum inhibitory concentration (MIC) against Bacillus subtilis [5] and against Staphylococcus aureus [3] was 1.61 µg/mL (≈ 4.96 µM) in each case.
